# According to ChEMBL document CHEMBL3414468, “N-benzoyl-1,5-benzothiazepine and its S-oxide as vasopressin receptor ligands: insight into the active stereochemistry around the seven-membered ring” (J Med Chem, 2015):
# Several values for one entry are separate records, joined by “and”; a condition that tells them apart may be missing. Equal entries are not always repeated.
# Tests used:
# Vasopressin V2 receptor [1] = target: T1, Vasopressin V2 receptor (Homo sapiens, UniProt P30518); assay: Displacement of [3H]-(Arg8)-vasopressin from human vasopressin V2 receptor transfected in CHO cell membranes
# How it was run: (§1)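 Competition binding of [3H](Arg8)-vasopressin to human V1a or V2 receptors. Ki is reported as the mean of duplicate measurements. Where no Ki was given, percent inhibition of radioligand binding was read at 10 μM test compound.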
# Vasopressin V1a receptor [2] = target: T2, Vasopressin V1a receptor (Homo sapiens, UniProt P37288); assay: Displacement of [3H]-(Arg8)-vasopressin from human vasopressin V1a receptor transfected in CHO cell membranes; how it was run: as §1
# Target sequence in this assay (P37288 whole entry): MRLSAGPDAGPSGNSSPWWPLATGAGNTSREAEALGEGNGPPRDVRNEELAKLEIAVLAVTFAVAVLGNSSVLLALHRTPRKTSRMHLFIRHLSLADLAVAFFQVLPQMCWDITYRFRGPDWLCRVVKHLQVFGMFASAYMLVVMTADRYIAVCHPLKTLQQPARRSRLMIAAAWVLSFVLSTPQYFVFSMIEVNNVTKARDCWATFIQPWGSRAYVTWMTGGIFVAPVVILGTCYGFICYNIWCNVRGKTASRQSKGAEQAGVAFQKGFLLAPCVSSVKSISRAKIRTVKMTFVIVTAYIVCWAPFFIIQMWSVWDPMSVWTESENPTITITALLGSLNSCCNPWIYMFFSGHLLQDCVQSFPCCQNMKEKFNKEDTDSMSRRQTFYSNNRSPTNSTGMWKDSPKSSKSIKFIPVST
# Vasopressin V2 receptor [3] = target: T1, Vasopressin V2 receptor; assay: Displacement of [3H]-(Arg8)-vasopressin from human vasopressin V2 receptor transfected in CHO cell membranes at 10 uM relative to control; how it was run: as §1
# Vasopressin V1a receptor [4] = target: T2, Vasopressin V1a receptor; assay: Displacement of [3H]-(Arg8)-vasopressin from human vasopressin V1a receptor transfected in CHO cell membranes at 10 uM relative to control; how it was run: as §1
# Target sequence in this assay (P37288 whole entry, looked up): as the sequence (P37288 whole entry) above
# T1 sequence (P30518 whole entry): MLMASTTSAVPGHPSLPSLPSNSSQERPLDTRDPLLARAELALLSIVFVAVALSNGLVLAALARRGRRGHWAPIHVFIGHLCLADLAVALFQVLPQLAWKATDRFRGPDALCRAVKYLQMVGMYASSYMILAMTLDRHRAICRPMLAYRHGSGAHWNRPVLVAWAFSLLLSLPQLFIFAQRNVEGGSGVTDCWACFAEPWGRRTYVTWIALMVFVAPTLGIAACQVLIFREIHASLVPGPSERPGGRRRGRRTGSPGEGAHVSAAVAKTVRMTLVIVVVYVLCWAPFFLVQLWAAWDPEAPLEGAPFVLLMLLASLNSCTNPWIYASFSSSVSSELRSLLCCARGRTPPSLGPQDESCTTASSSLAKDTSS
Structure (SMILES),Ki (Vasopressin V2 receptor [1]),Ki (Vasopressin V1a receptor [2]),inhibition (Vasopressin V2 receptor [3]) [%],inhibition (Vasopressin V1a receptor [4]) [%]
Cc1ccccc1C(=O)Nc1ccc(C(=O)N2CCCSc3ccccc32)cc1,21 nM,68 nM,–,–
Cc1ccccc1C(=O)Nc1ccc(C(=O)N2CCCSc3cccc(C)c32)cc1,360 nM and 184 nM and 1800 nM,37 nM and 19 nM and 147 nM,–,–
Cc1ccccc1C(=O)Nc1ccc(C(=O)N2CCCSc3c(C)cccc32)cc1,880 nM,48 nM,–,–
Cc1ccccc1C(=O)Nc1ccc(C(=O)N2CCCN(C)c3cccc(C)c32)cc1,130 nM and 98 nM and 310 nM,5.9 nM and 4.4 nM and 13 nM,–,–
Cc1ccccc1C(=O)Nc1ccc(C(=O)N2CCC[S+]([O-])c3ccccc32)cc1 (racemic),870 nM,910 nM,–,–
Cc1ccccc1C(=O)Nc1ccc(C(=O)N2CCC[S+]([O-])c3c(C)cccc32)cc1 (racemic),–,870 nM,34,–
Cc1ccccc1C(=O)Nc1ccc(C(=O)N2CCC[S@@+]([O-])c3cccc(C)c32)cc1 (racemic),–,–,22,55
Cc1ccccc1C(=O)Nc1ccc(C(=O)N2CCC[S@@+]([O-])c3ccccc32)cc1 (stereo in doubt; (+)) [listing 1 of 2 here],1240 nM,–,–,–
Cc1ccccc1C(=O)Nc1ccc(C(=O)N2CCC[S@@+]([O-])c3c(C)cccc32)cc1 (stereo in doubt; (+)) [listing 1 of 2 here],–,660 nM,–,–
Cc1ccccc1C(=O)Nc1ccc(C(=O)N2CCC[S@@+]([O-])c3c(C)cccc32)cc1 (stereo in doubt; (+)) [listing 2 of 2 here],–,–,48,–
Cc1ccccc1C(=O)Nc1ccc(C(=O)N2CCC[S@@+]([O-])c3ccccc32)cc1 (stereo in doubt; (+)) [listing 2 of 2 here],–,–,–,57
Cc1ccccc1C(=O)Nc1ccc(C(=O)N2CCC[S@@+]([O-])c3ccccc32)cc1 (stereo in doubt; (-)),820 nM,550 nM,–,–
Cc1ccccc1C(=O)Nc1ccc(C(=O)N2CCC[S@@+]([O-])c3c(C)cccc32)cc1 (stereo in doubt; (-)),–,–,0,53
